# The list is not random: actives were taken first. Their share in the collection is about 2.8%.
# PAFAH1B3 inh: inhibitors of human PAFAH1B3. recombinant PAFAH1B3, FP-rhodamine probe, fluorescence polarization. inhibition, % at 3.39 µM. hit rate 0.28% among 340,000. AID 492972;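 active = inhibition above the screen-wide average of all tested compounds plus 3 SD, cut at about 25% in these data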;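 also: 0% = enzyme with DMSO only and 100% = wells lacking PAFAH1B3 protein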
# Target sequence (Q15102 whole entry, looked up): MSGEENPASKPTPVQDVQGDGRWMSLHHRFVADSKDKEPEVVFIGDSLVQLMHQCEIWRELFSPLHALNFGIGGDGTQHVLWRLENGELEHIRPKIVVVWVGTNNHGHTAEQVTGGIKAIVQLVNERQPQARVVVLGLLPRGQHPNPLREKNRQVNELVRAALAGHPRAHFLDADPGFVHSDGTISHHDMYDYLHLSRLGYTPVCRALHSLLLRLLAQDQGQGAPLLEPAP
# HTRA1 inh: blocks human HTRA1 serine peptidase. Q92743. recombinant HTRA1, FP-rhodamine activity-based probe, fluorescence polarization. inhibition, % at 5.96 µM. hit rate 0.5% among 340,000; in the data active = inhibition above about 36%;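 also: 0% = enzyme with DMSO and 100% = wells lacking enzyme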
# pPAFAH FP inh: inhibitors of human plasma PAF acetylhydrolase (pPAFAH); Q13093; recombinant pPAFAH, FP-rhodamine probe fluorescence polarization; inhibition, % at 3.39 µM; hit rate 1.5% among 330,000; AID 463082;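 active = inhibition above the mean inhibition across the screen plus 3 SD, cut at about 25% in these data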;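 also: inhibitors block binding of the rhodamine activity-based probe so polarization drops; 0% = enzyme with DMSO and 100% = wells lacking pPAFAH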
# ABHD4 inh: inhibits mouse alpha/beta hydrolase domain 4. Q8VD66. purified mABHD4, FP-Rh probe fluorescence polarization. inhibition, % at 8.92 µM. hit rate 0.54% among 370,000. AID 720543;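 active = inhibition exceeding the mean over every tested compound plus 3 SD, cut at about 30% in these data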;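 also: 0% = plate median of compound wells and 100% = S159A mutant with DMSO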
# Target sequence (Q8VD66 whole entry, looked up, the tested form may be a part): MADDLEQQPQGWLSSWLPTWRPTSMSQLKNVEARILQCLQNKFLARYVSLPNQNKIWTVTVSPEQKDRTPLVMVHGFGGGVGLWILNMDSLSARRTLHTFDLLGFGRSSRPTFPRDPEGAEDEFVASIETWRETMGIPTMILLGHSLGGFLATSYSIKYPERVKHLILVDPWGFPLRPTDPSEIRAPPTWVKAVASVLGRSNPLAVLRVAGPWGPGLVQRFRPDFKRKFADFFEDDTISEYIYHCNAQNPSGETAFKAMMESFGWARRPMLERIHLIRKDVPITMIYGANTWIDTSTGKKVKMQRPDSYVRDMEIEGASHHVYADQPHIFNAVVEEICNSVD
#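 Material: mouse ABHD4 enzyme, wild type; Benchmarks: S159A mutant high control, sample median low control; Buffer or medium: HEPES pH 7.0, NaCl, Pluronic buffer; Signal: fluorescence polarization; Read-out: percent inhibition of probe binding, normalized to plate controls; Timing: pre-incubation 45 min, probe exposure 60 min, at 25 °C; Dosing: 8.92 µM, single dose.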
# PAFAH1B2 inh: PAFAH1B2 (human) inhibition. P68402. recombinant PAFAH1B2, FP-rhodamine activity probe, fluorescence polarization. inhibition, % at 3.39 µM. hit rate 1.2% among 340,000;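 active = inhibition above the mean of all tested compounds plus 3 SD, cut at about 24% in these data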;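 also: 0% = enzyme with DMSO and 100% = wells lacking PAFAH1B2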
# PAFAH2 FP inh: inhibitors of human PAFAH2 | Q99487 | recombinant PAFAH2, FP-rhodamine activity probe, fluorescence polarization | inhibition, % at 3.39 µM | hit rate 0.99% among 340,000 | AID 492956;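 active = inhibition above the mean over all tested compounds plus 3 SD, cut at about 30% in these data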;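 also: inhibitors block probe labeling of enzyme so polarization drops; 0% = enzyme with DMSO and 100% = wells lacking PAFAH2 protein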
# PAFAH2 confirm: PAFAH2 (human) inhibition, confirmed. shares compounds with PAFAH2 FP inh. recombinant PAFAH2, FP-rhodamine activity probe, fluorescence polarization. inhibition, % at 3.39 µM. hit rate 65% among 2,300;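 active = mean inhibition over three repeats above a set limit taken from the earlier primary screen, cut at about 30% in these data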;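 also: inhibitor blocks binding of rhodamine activity probe so polarization falls; 0% = enzyme with DMSO and 100% = wells lacking PAFAH2 protein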
# The depositor's hits bear a star; . = not tested or not shown.
SMILES,PAFAH1B3 inh,HTRA1 inh,pPAFAH FP inh,ABHD4 inh,PAFAH1B2 inh,PAFAH2 FP inh,PAFAH2 confirm
COc1ccc(OC)c(/C=C/C(=O)OCC(=O)NC2CCCCCCC2)c1,5,-23,20,-9,8,90*,86*
CCC(C)(C)C(=O)N1CCc2cc(S(=O)(=O)N(C)Cc3ccco3)ccc21,.,.,.,-4,.,.,.
CCOC(=O)c1c(CN2CCCCC2)n(C)c2cc(Br)c(O)c(CN(C)C)c12,6,-4,-3,.,3,0,.
Cc1ccsc1C(=O)OCC(=O)NCc1ccc(Cl)cc1,4,-2,12,-4,-1,39*,40*
CCC(=O)NC(c1ccco1)c1cc(Br)c2cccnc2c1O (stereo unspecified),.,.,.,20,.,.,.
COc1ccc(/C=C/C(=O)OCC(=O)Nc2ccc(OC)c(S(=O)(=O)N3CCCCC3)c2)cc1,-8,-32,-1,-16,-8,29,.
O=C(Nc1ccccc1C(=O)NCCc1ccccc1)c1cnccn1,11,1,0,6,10,32*,8
Cc1cc(-c2nc3ccccc3c(=O)o2)ccc1[N+](=O)[O-],9,0,-5,-5,3,70*,70*
O=C(O)/C=C/C(=O)NCCNc1ncc(C(F)(F)F)cc1Cl,2,3,6,1,6,54*,38*
CN1CC(=O)N2[C@@H](C[C@]3(c4c[nH]c5ccccc45)c4ccccc4N(S(=O)(=O)c4ccccc4)[C@H]23)C1=O,.,.,.,2,.,.,.
O=C(c1ccccc1)n1ccc(-c2cccs2)n1,-2,5,1,2,1,43*,23
CC(C)C1CC(N(C)C)=CC(=S)N1 (stereo unspecified),.,.,.,2,.,.,.
O=C(CSc1cccc[n+]1[O-])C12CC3CC(CC(C3)C1)C2,4,5,7,5,6,48*,46*
CC(=O)NC(=O)COC(=O)c1ccc2ncsc2c1,4,6,4,1,-3,1,.
CCN(C(=O)c1ccc2c(c1)OCO2)C12CC3CC(CC(C3)C1)C2,5,-9,7,-1,11,40*,35*
CCN(CC)c1ccc(S(=O)(=O)N2CCOCC2)cc1NC(=O)COC(=O)/C=C/c1ccccc1,1,-19,.,-6,5,57*,42*
Cc1ccc(C(=O)OCC(=O)NC2CCCc3ccccc32)o1 (stereo unspecified),-1,-1,2,-4,5,33*,9
CCN(CC)C(=O)c1ncn2c1C(=O)N[C@H](C)C2,.,.,.,-3,.,.,.
COc1cccc(=O)c2c(C)oc(C)c12,5,0,-3,6,-2,7,.
COc1ccccc1CNc1nc(NCc2ccccc2OC)c2sccc2n1,.,.,.,15,.,.,.
CC1CCCC(NC(=O)COC(=O)/C=C/c2ccc(F)cc2)C1C (stereo unspecified),5,2,8,-2,0,65*,69*
O=C(COC(=O)/C=C/c1cccc(F)c1)NC1CCCC1,0,7,9,-2,-3,73*,67*
COCCNC(=O)[C@]1(C#N)CC(=O)N(C)[C@@H]1c1ccccc1,.,.,.,0,.,.,.
CC(=O)c1ccc(N=Nc2ccc(C)cc2)cc1,2,12,.,2,0,-3,.
Cc1oc(-c2ccc(F)cc2)cc1-c1nn2c(-c3ccco3)nnc2s1,.,.,.,18,.,.,.
SMILES,PAFAH1B3 inh,HTRA1 inh,pPAFAH FP inh,ABHD4 inh,PAFAH1B2 inh,PAFAH2 FP inh,PAFAH2 confirm
C#C[C@]1(O)CC[C@H]2[C@@H]3CCc4cc(OC5CCCC5)ccc4[C@H]3CC[C@@]21C,-4,-23,-1,-11,1,53*,51*
COc1ccc(/C=C/C(=O)OCC(=O)N2CCCCCC2)cc1OC,3,2,4,-2,6,33*,15
O=C(COC(=O)C1=COCCO1)NC1CCCCCCC1,9,-1,2,3,3,76*,74*
Cc1cc(C)cc(NC(=O)COC(=O)c2cccc(S(=O)(=O)N3CCCCC3)c2)c1,6,-37,9,-16,-4,65*,52*
Nn1c(SCC(=O)NC2CCCCC2)nnc1-c1cc(-c2ccccc2)n[nH]1,.,.,.,2,.,.,.
Cc1ccc(NC2c3ncccc3C(=O)N2Cc2cccs2)cc1C (stereo unspecified),1,1,-2,10,0,69*,-8
Cc1ccc(-c2ccc(/C=N/NC(=O)Cc3nnc(N)s3)o2)cc1Cl,6,-2,24,13,-1,55*,20
COc1ccccc1CCn1cnc(-c2cccc(Cl)c2)c1CC(C)C,.,.,.,-2,.,.,.
O=C(NC(=S)NNC(=O)[C@H]1C[C@@H]1c1ccccc1)c1ccc(F)cc1,1,12,0,-3,4,1,.
COc1ccc(C2CC(=O)C(c3ccccc3)=CN2Cc2ccccc2)cc1 (stereo unspecified),.,.,.,-9,.,.,.
COC(=O)[C@]12C[C@H](CC(=O)N3CCCCC3)C(=O)N(Cc3ccc(Cl)cc3Cl)C1=C[C@H](C1CCCC1)O[C@@H]2C,.,.,.,2,.,.,.
Cc1cccc(NC(=O)COC(=O)c2ccc(C)c(S(=O)(=O)N3CCCCC3)c2)c1,4,-38,19,-9,5,42*,38*
O=C(CCC1CCCC1)NNC(=O)COc1ccc(Br)cc1,11,10,5,1,19,35*,23
COc1cccc(-c2nc3ccccc3c(=O)o2)c1,4,-4,-7,-6,3,68*,73*
COc1cccc2c1-c1c(O)cccc1C2=O,15,-1,4,-1,6,6,.
C[C@H]1[C@@H](OC(=O)NC2CCCCC2)CC[C@@]23CCCN2C(=O)CCC[C@@H]13,.,.,.,8,.,.,.
CC(=O)NC(c1cc(F)c2cccnc2c1O)C1CC1 (stereo unspecified),8,16,0,2,8,1,.
CC1CCN(S(=O)(=O)c2ccc(NC(=O)CN3CCCC3)cc2)CC1,4,2,8,12,15,-1,.
Cc1ccc(NC(=O)COC(=O)c2c[nH]c3ccccc23)cc1C,4,-16,19,-12,4,71*,71*
c1ccc(-c2cccc3[nH]cc(-c4ccccc4)c23)cc1,.,.,.,9,.,.,.
Cc1cccc(NC(=O)COC(=O)c2cccc(S(=O)(=O)N3CCCCCC3)c2)c1,-6,-41,20,-18,3,74*,63*
O=S(=O)(c1ccc(-c2csc(Nc3ccc(Br)cc3)n2)cc1)N1CCCC1,6,-18,24,-2,1,30*,-2
O=C(COC(=O)/C=C/c1ccco1)NC1CCCCC1,4,0,7,3,1,77*,82*
CCOc1ccc2oc(C(=O)OCC(=O)NC3CCCC3)c(C)c2c1,1,0,14,-1,3,55*,32*
CC1CCCCC1NC(=O)COC(=O)/C=C/c1ccco1 (stereo unspecified),13,8,8,2,6,84*,74*

# High-throughput results (PubChem)
